From ChEMBL document CHEMBL4261600 (Eur J Med Chem, 2018) come the findings set out here.

A short description of data set [1]: Antiproliferative activity against CHO cells after 72 hrs by Celltiter-Glo assay. In kind it is cell-based, Cricetulus griseus. The note with it: chinese hamster. An outline of the steps:
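Cells seeded at 3000/well in 96-well plates, exposed to serially diluted compound for 72 h at 37 °C, 5% CO2. Viability read by CellTiter-Glo luminescence and normalized to DMSO control. GI50 derived from curve fit, mean of three independent measurements. Culture media: DMEM/10% FBS for adherent lines; IMDM for MV4-11 and MEC-1/2; RPMI 1640 for suspension lines and CHL.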
(In ATP-based viability assays light output follows the ATP content of the culture.)

The test system of a further data set is MV4-11. The experiment in a line: Induction of apoptosis in human MV4-11 cells assessed as decrease in BCL-2 level up to 3 uM after 2 hrs by immunoblotting analysis. In kind it is functional, cell-based. On the technique in general: Immunoblotting shows a protein as a band on a membrane.
The test system of a further data set is Mus musculus. The experiment in a line: Toxicity in nu/nu mouse xenografted with MV4-11 cells assessed as effect on body weight at 10 to 30 mg/kg, po administered via gavage for 21 days measured every day during compound dosing. In kind it is organism-based. The note with it: in vivo, 504 h.
In data set [2] the test system is Tyrosine-protein kinase ABL1 (Homo sapiens), P00519 [Q252H]. The data set is described as follows: Binding affinity to human phosphorylated ABL1 Q252H mutant expressed in mammalian expression system assessed as remaining unbound target protein level at 1000 nM by Kinomescan method relative to control. The procedure, abridged: (§1)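 Single-point competition binding screen across a panel of 468 kinases and mutants, with the inhibitor at 1 μM. Binding is read out as percent of a DMSO control, and targets below 1 percent control were classed as strong binders.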

The target in data set [3] is Casein kinase II subunit alpha' (Homo sapiens) (UniProt P19784). The data set is described as follows: Binding affinity to wild-type human full length CSNK2A2 (M1 to R350 residues) expressed in mammalian expression system assessed as remaining unbound target protein level at 1000 nM by Kinomescan method relative to control. An outline of the steps: (§2)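 KINOMEscan competition binding profile across a panel of 468 kinases and mutants, with the inhibitor tested at a single concentration of 1 μM. Binding is reported as percent of control, meaning signal relative to a DMSO control.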

Data set [4] addresses Serine/threonine-protein kinase MRCK gamma (Homo sapiens) (UniProt Q6DT37). The experiment in a line: Binding affinity to wild-type human partial length DMPK2 (S46 to S408 residues) expressed in bacterial expression system assessed as remaining unbound target protein level at 1000 nM by Kinomescan method relative to control.
Data set [5] concerns the target Epidermal growth factor receptor (Homo sapiens) (UniProt P00533). The data set is described as follows: Binding affinity to human partial length EGFR E746-A750del mutant expressed in bacterial expression system assessed as remaining unbound target protein level at 1000 nM by Kinomescan method relative to control. An outline of the steps:
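KINOMEscan competition-binding profiling across the panel of 468 kinases and mutants, with inhibitor tested at 1 μM. Binding is expressed as percent of control, with DMSO as the reference control.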

For data set [6], the target named is Mitogen-activated protein kinase 1 (Homo sapiens) (UniProt P28482). The experiment in a line: Binding affinity to wild-type human full length ERK2 (M1 to S360 residues) expressed in bacterial expression system assessed as remaining unbound target protein level at 1000 nM by Kinomescan method relative to control. An outline of the steps:
as §1

For data set [7], the target named is Mitogen-activated protein kinase 8 (Homo sapiens) (UniProt P45983). The data set is described as follows: Binding affinity to wild-type human full length JNK1 (M1 to Q384 residues) expressed in mammalian expression system assessed as remaining unbound target protein level at 1000 nM by Kinomescan method relative to control. An outline of the steps:
as §2

The target in data set [8] is Mitogen-activated protein kinase 10 (Homo sapiens) (UniProt P53779). The experiment in a line: Binding affinity to wild-type human partial length JNK3 (V28 to Q422 residues) expressed in mammalian expression system assessed as remaining unbound target protein level at 1000 nM by Kinomescan method relative to control. The procedure, abridged:
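KINOMEscan binding panel of 468 kinases/mutants. Inhibitor was tested at a single concentration of 1 μM. Binding is reported as percent of control, defined relative to a DMSO control.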

In data set [9] the target is LIM domain kinase 1 (Homo sapiens) (UniProt P53667). The data set is described as follows: Binding affinity to wild-type human full length LIMK1 (M1 to D647 residues) expressed in bacterial expression system assessed as remaining unbound target protein level at 1000 nM by Kinomescan method relative to control. The procedure, abridged: as §1
Data set [10] has as its target Dual specificity mitogen-activated protein kinase kinase 7 (Homo sapiens) (UniProt O14733). The experiment in a line: Binding affinity to wild-type human full length MKK7 (M1 to R419 residues) expressed in mammalian expression system assessed as remaining unbound target protein level at 1000 nM by Kinomescan method relative to control. An outline of the steps:
as §1

In data set [11] the target is Serine/threonine-protein kinase Nek2 (Homo sapiens) (UniProt P51955). The experiment in a line: Binding affinity to wild-type human partial length NEK2 (M1 to K309 residues) expressed in bacterial expression system assessed as remaining unbound target protein level at 1000 nM by Kinomescan method relative to control.
Data set [12] has as its target Phosphatidylinositol 4-kinase beta (Homo sapiens) (UniProt Q9UBF8). The experiment in a line: Binding affinity to wild-type human full length PIK4CB (M1 to M828 residues) expressed in mammalian expression system assessed as remaining unbound target protein level at 1000 nM by Kinomescan method relative to control. An outline of the steps:
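Profiled in a KINOMEscan binding panel with the inhibitor at a single concentration of 1 μM. Binding to each kinase was read out as percent of control, relative to a DMSO control. Strong binders were defined as those with a percent control value below 1.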

Data set [13] has as its target Serine/threonine-protein kinase PLK4 (Homo sapiens) (UniProt O00444). The experiment in a line: Binding affinity to wild-type human partial length PLK4 (M1 to S273 residues) expressed in mammalian expression system assessed as remaining unbound target protein level at 1000 nM by Kinomescan method relative to control.
Data set [14] has as its target Serine/threonine-protein kinase Sgk2 (Homo sapiens) (UniProt Q9HBY8). The data set is described as follows: Binding affinity to wild-type human partial length SGK2 (L54 to C427 residues) expressed in mammalian expression system assessed as remaining unbound target protein level at 1000 nM by Kinomescan method relative to control.
The target in data set [15] is BDNF/NT-3 growth factors receptor (Homo sapiens) (UniProt Q16620). The experiment in a line: Binding affinity to wild-type human partial length TRKB (Q547 to G838 residues) expressed in mammalian expression system assessed as remaining unbound target protein level at 1000 nM by Kinomescan method relative to control.
In data set [16] the target is Serine/threonine-protein kinase WNK4 (Homo sapiens) (UniProt Q96J92). The experiment in a line: Binding affinity to wild-type human partial length WNK4 (A31 to D461 residues) expressed in mammalian expression system assessed as remaining unbound target protein level at 1000 nM by Kinomescan method relative to control.
Data set [17] addresses Tyrosine-protein kinase Yes (Homo sapiens) (UniProt P07947). The experiment in a line: Binding affinity to wild-type human partial length YES (T257 to L543 residues) expressed in bacterial expression system assessed as remaining unbound target protein level at 1000 nM by Kinomescan method relative to control.
Data set [18] addresses Mitogen-activated protein kinase kinase kinase 19 (Homo sapiens) (UniProt Q56UN5). The experiment in a line: Binding affinity to wild-type human partial length YSK4 (T1019 to H1328 residues) expressed in mammalian expression system assessed as remaining unbound target protein level at 1000 nM by Kinomescan method relative to control.

Calls of active or inactive are those of the source.

As a reminder, the GI50 is the concentration that inhibits growth by half. In [1], `COCCN[C@H]1CC[C@H](Nc2cc(-c3csc(NCC4(C#N)CCOCC4)n3)c(Cl)cn2)CC1` gave a GI50 at 72 h of 1100 nM. Besides, in the data set with MV4-11, the result was inactive. Moreover, the Activity entry with Mus musculus is “Non-Toxic”; in data set [2] it was 90%; in data set [3], 99%; in [4], 92%; in data set [5] it was 83%; in [6], 96%. Also, the Activity in data set [7] worked out at 4.8%; in data set [8], 7.1%; in [9] it was 90%; in data set [10] it was 100%; in data set [11] it was 100%; in data set [12], 100%. Moreover, the Activity in data set [13] came out at 100%; in data set [14], 89%; in [15], 79%; in data set [16] it was 100%; in data set [17] it was 97%; in data set [18], 72%.
